Screens deposited in PubChem by Broad Institute.
Shown are actives, neighbours in structure and some others; about 2.6% of the full set was active somewhere.
Xi reactivation: X-chromosome reactivation activator | activation, % at 7.58 µM | actives 0.055% (n = 360,000) | XiGFP mouse fibroblasts, % GFP-positive cells imaging, 3 d; cells co-treated with 5-aza-dC sensitizer; scaled so ellipticine positive control = 100%;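 active = mean normalized replicate activation at least 10% and every replicate at or above 10%; inconclusive = only one of the two criteria met; inactive = mean below 10% and not all replicates reach 10%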;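 note: 0% = median of on-plate neutral control wells and 100% = ellipticine 6 µM median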
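assay system = SV40-immortalized XiGFP fibroblast cells, line 68-5-11 | buffer or medium = DMEM plus 5-aza-dC sensitizer | doses = single-point pinned compound dosing | times = 3-day compound exposure, then 15 min fixation at room temperature | benchmarks = positive control ellipticine, 6 µM final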
esBAF inh: blocks esBAF chromatin remodeling in mouse ES cells; reporter increase, % at 12.5 µM; actives 2% (n = 350,000); Bmi1-luciferase knock-in reporter, 24 h; 100% = twice the neutral-well signal; in the data active = activation above about 40%; inconclusive = no clear call, values can overlap the other calls;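 note: 0% = median of the plate's neutral control wells and 100% = double that signal; a rise in the Bmi1 reporter signal indicates esBAF inhibition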
MITF TRPM1 HTS: increases MITF-driven TRPM1 promoter luciferase signal | actives 0.75% (n = 300,000) | activation, % at 12.5 µM | SK-MEL-5 TRPM1-promoter luciferase, 24 h; % of positive control, neutral wells = 0 | AID 588334;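 active = mean activation of at least 80% with every replicate also reaching 80%; inconclusive = mean reaches 80% but some replicate falls short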;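 note: 0% = neutral control wells and 100% = parthenolide positive control wells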
Vif inh: inhibitors of HIV Vif; HEK293T cells, Vif self-association by quenched fluorescence, imaging, 24 h; inhibition, % at 7.49 µM; actives 0.35% (n = 340,000); AID 602346; in the data active = inhibition above about 50%, passing the limit was not always enough; inconclusive = no clear call, values can overlap the other calls; inactive = below about 31%
Wnt bcat act: activators of Wnt/beta-catenin signaling. Wnt/beta-catenin reporter cell assay, activator, plate reader. activation, % at 9.35 µM. actives 1.2% (n = 300,000). AID 743398; in the data active = activation above about 30%, passing the limit was not always enough; inconclusive = no clear call, values can overlap the other calls;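 note: 0% = neutral control wells and 100% = positive control wells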
An asterisk follows results filed as active; u = inconclusive; x = no result given.

SMILES	Xi reactivation	esBAF inh	MITF TRPM1 HTS	Vif inh	Wnt bcat act
CCn1cnc2c(Nc3cccc(Cl)c3)nc(C#N)nc21	0	69*	112*	1	46*
COCCn1c(COc2ccc(C)cc2)nc2ccccc21	x	64*	34	-7	0
N/C(=N\OC(=O)c1ccccc1)c1ccn[nH]1	0	25	19	-2	49*
Cc1ccc(OCCOc2cccc(Br)c2)c([N+](=O)[O-])n1	x	x	103*	0	x
C[C@@H]1CN([C@@H](C)CO)C(=O)Cc2cc(NS(=O)(=O)c3cn(C)cn3)ccc2O[C@@H]1CN(C)C(=O)Nc1ccc2c(c1)OCO2	0	2	x	x	x
O=C(NCC1CCCO1)c1ccc2[nH]c3c(c2c1)CCCC3 (stereo not drawn)	0	45*	41	-4	4
CC(Oc1ccc(Cl)cc1Cl)c1nc(-c2ccc(NC(=O)c3ccco3)cc2)no1 (stereo not drawn)	x	50*	x	-11	x
Cc1ccc2nc(NC(=O)c3cccs3)sc2c1	x	-50	-7	x	4
O=C(Nc1ccc(Cl)cc1)c1csc([C@@H]2O[C@H](CO)[C@@H](O)[C@H]2O)n1	0	45*	x	18	2
O=C(Nc1ccccc1)C1=C[C@@H](c2ccc(Br)cc2)C[C@@H](OCCCCO)O1	0	57*	72	-1	23
CCCOc1ccc(C(=O)NCC2OCCc3ccccc32)cc1OC (stereo not drawn)	0	x	-3	-2	x
Nc1nc(N)c(N=Nc2ccc(C(=O)O)cc2)c(N)n1	0	-7	-11	-2	1
COc1ccccc1-c1ccc2n(c1=O)C[C@@H]1[C@@H](CO)[C@H](C(=O)Nc3nccs3)N(C)[C@H]21	0	x	x	x	x
COc1ccc(NC(=O)N(C)C[C@H]2OCc3ccccc3-c3c(n(C)c4ccccc34)C(=O)N([C@H](C)CO)C[C@H]2C)cc1	0	6	x	x	x
Cc1noc(C)c1NC(=O)Nc1cccc2c1O[C@@H](CN(C)C(=O)NC1CCCCC1)[C@H](C)CN([C@H](C)CO)C2=O	1	3	x	x	x
COc1ccc(Cl)cc1NC(=S)N1CCN(C(=O)C2CCCO2)CC1 (stereo not drawn)	0	x	5	1	-1
Cc1cccc2sc(NC(=O)C3CC3)nc12	0	8	25	-15	4
O=C(C[C@H]1C[C@@H]2c3cc(NC(=O)c4ccc5c(c4)OCO5)ccc3O[C@@H]2[C@@H](CO)O1)NCCc1ccccc1	0	2	x	x	x
O=S(=O)(c1cccs1)N1CCCc2cccc(O)c21	x	45*	95*	0	48*
C[C@@H]1CN([C@@H](C)CO)C(=O)c2cc(C#Cc3ccccc3)cnc2O[C@@H]1CN(C)CC1CCOCC1	0	-2	x	x	x
C[C@@H]1CCCCO[C@@H](CN(C)C(=O)c2ccccc2)[C@H](C)CN([C@@H](C)CO)C(=O)c2cc(N(C)C)ccc2O1	0	0	x	x	x
CSCCC(=O)N1CCC(n2nccc2NC(=O)c2ccc3c(c2)OCO3)CC1	0	61*	44	-11	16
CCOC(=O)c1sc(NC(=S)NC(=O)C2CC2)cc1C	0	x	4	-4	3
O=C(NCCSCc1ccco1)Nc1ccc(Cl)cc1	x	63*	x	7	2
CCOc1ccc(N(Cc2ccc(OC)c(OC)c2)C(=O)c2ccco2)cc1	0	x	x	-1	-2
SMILES	Xi reactivation	esBAF inh	MITF TRPM1 HTS	Vif inh	Wnt bcat act
Cc1cc(C)n(-c2cc(C(C)(C)C)nc3c(-c4ccccc4)cnn23)n1	0	x	121*	-6	56*
CN(CC1CCCCO1)C(=O)c1cc(COc2ccc(F)cc2Cl)on1 (stereo not drawn)	0	43*	61	-8	13
COc1cc(Cl)ccc1OCc1cc(C(=O)N(C)CCc2cnn(C)c2)no1	0	88*	74	-5	26
CC(C)NC(=O)N(C)C[C@H]1Oc2ccc(NC(=O)CCCN(C)C)cc2CC(=O)N([C@@H](C)CO)C[C@@H]1C	0	1	x	x	x
CC(C)(C)C(=O)/C=C/c1ccc(Oc2ccccc2)cc1	0	34	79	-2	33*
CCCc1ccc(OCc2nc(-c3ccc(NC(=O)c4cccs4)cc3)no2)cc1	0	x	94*	2	1
O=C(Nc1sc2c(c1C(=O)O)CCCC2)c1ccc(Cl)cc1	0	u	15	-1	0
C/C(=N\OC(=O)c1ccccc1)c1cc(-c2ccc(Cl)cc2)no1	x	7	65	-7	x
CN(Cc1ccc2c(c1)OCCO2)C(=O)CN1C(=O)NC2(CCCCC2)C1=O	0	-2	-4	3	0
COc1cc(OC)cc(C(=O)Nc2ccc(-c3nc4ccccc4o3)cc2)c1	x	14	-6	9	x
CCC(=O)n1nc(-c2ccc(OC)cc2)nc1SC	x	43*	30	8	x
Cc1cc(C(=O)Nc2ccccc2)oc1C	x	x	113*	-9	x
CCc1cc2cc(C(=O)Nc3ccccc3F)sc2s1	x	18	52	-8	-1
O=C(Cc1cccnc1)N1CC(=O)N2[C@@H](CO)[C@H](c3ccc(C4=CCCC4)cc3)[C@@H]2C1	0	x	x	x	x
COc1ccc2c3c([nH]c2c1)[C@H](CO)N(C(C)=O)CC31CN(C(=O)Nc2c(C)noc2C)C1	0	x	x	x	x
Cc1cc(-c2ccccc2)nc(N/N=C/c2ccccc2F)n1	0	56*	x	-3	11
CC(=O)Nc1ccc(NC(=O)CSc2cn(CC(=O)N3CCOCC3)c3ccccc23)cc1	0	-3	0	8	0
COc1ccc(OC(=O)c2cccc([N+](=O)[O-])c2)c(C(=O)/C=C/c2cccs2)c1	x	-9	7	5	-4
CSCC(=O)N1CCc2ccc(NC(=O)c3ccccc3Cl)cc2C1	0	66*	47	1	15
Cc1ccc(S(=O)(=O)N(C)C[C@@H]2Oc3ncc(C#Cc4ccc(C(F)(F)F)cc4)cc3C(=O)N([C@H](C)CO)C[C@@H]2C)cc1	0	-1	x	x	x
C/C=C/c1ccc([C@H]2[C@@H](CO)N(C(C)=O)[C@@H]2CNC(=O)NCCC)cc1	0	x	x	x	x
O=C(Nc1nc2ccccc2[nH]1)c1cc(F)cc(F)c1	0	-2	50	19	22
CCc1ccc(N2C(=O)/C(=C/c3cccs3)N(CC(=O)OC)C2=S)cc1	x	-4	-6	116*	x
CCCn1cnc2cc(NCc3cccc(OC)c3)ccc21	x	52*	66	14	21
